Reference: ChEMBL document CHEMBL1150787, “The L80I substitution in the reverse transcriptase domain of the hepatitis B virus polymerase is associated with lamivudine resistance and enhanced viral replication in vitro” (Antimicrob Agents Chemother, 2007)
Calls of active or inactive are those of the source. No cut-off for these calls is given here.

Assays:
HBV genotype D [1] = assay: Antiviral activity against HBeAg-deficient HBV genotype D with precore G1896A mutation and reverse transcriptase L80I mutation in human Huh7 cells assessed as viral replication yield at 1 uM after 5 days relative to control; format: functional, hepatitis B virus genotype D, Huh-7
In short: (§1)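 Huh7 transfectants were cultured for 5 days with or without 1 μM LMV. Intracellular core-associated HBV DNA was measured by Southern blot and densitometry. Yields were corrected for transfection efficiency by HBsAg in supernatant (IMX immunoassay) and expressed relative to the mean of uninhibited controls (1.0). Each value comes from at least three experiments.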

HBV genotype D [2] = assay: Antiviral activity against HBeAg-deficient HBV genotype D with precore G1896A mutation and reverse transcriptase M204I mutation in human Huh7 cells assessed as inhibition of viral replication after 5 days; format: functional, organism-based; conditions: hepatitis B virus genotype D; Huh-7
In short: (§2)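 Huh7 cells grown in DMEM with 10% FBS at 37°C and 5% CO₂, then transiently transfected with each HBV construct. Cultures were exposed continuously to LMV at 0, 0.001, 0.01, 0.1, 1 or 10 μM for 5 days. Intracellular core-associated HBV DNA was quantified by Southern blot, autoradiography and densitometry, normalised to untreated controls. EC50 was taken from a three-parameter logistic fit of three pooled assays.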

HBV genotype D [3] = assay: Antiviral activity against HBV genotype D with reverse transcriptase L80I/M204I mutation in human Huh7 cells assessed as inhibition of viral replication after 5 days; format: functional, organism-based; conditions: hepatitis B virus genotype D; Huh-7; in short: as §2
HBV genotype D [4] = assay: Antiviral activity against HBV genotype D with reverse transcriptase L80I mutation in human Huh7 cells assessed as viral replication yield at 1 uM after 5 days relative to control; format: functional, hepatitis B virus genotype D, Huh-7; in short: as §1
HBV genotype D [5] = assay: Antiviral activity against HBeAg-deficient HBV genotype D with precore G1896A mutation in human Huh7 cells assessed as inhibition of viral replication after 5 days; format: functional, organism-based; conditions: Hepatitis B virus, Huh-7, 120 h; in short: as §2
HBV genotype D [6] = assay: Antiviral activity against HBV genotype D in human Huh7 cells assessed as viral replication yield at 1 uM after 5 days relative to control; format: functional, hepatitis B virus genotype D, Huh-7
In short: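 Transiently transfected Huh7 cells were cultured for 5 days with or without 1 μM LMV. Intracellular core-associated HBV DNA was measured by Southern blot, corrected for transfection efficiency using supernatant HBsAg (IMX enzyme immunoassay), and expressed relative to the mean of the uninhibited controls (set to 1.0). Data come from at least three experiments.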

HBV genotype D [7] = assay: Antiviral activity against HBeAg-deficient HBV genotype D with precore G1896A mutation and reverse transcriptase L80I mutation in human Huh7 cells assessed as inhibition of viral replication after 5 days; format: functional, organism-based; conditions: Hepatitis B virus, Huh-7, 120 h; in short: as §2
HBV genotype D [8] = assay: Antiviral activity against HBeAg-deficient HBV genotype D with precore G1896A mutation and reverse transcriptase L80I/M204I mutation in human Huh7 cells assessed as inhibition of viral replication after 5 days; format: functional, organism-based; conditions: hepatitis B virus genotype D; Huh-7; in short: as §2
HBV genotype D [9] = assay: Antiviral activity against HBV genotype D with reverse transcriptase L80I mutation in human Huh7 cells assessed as inhibition of viral replication after 5 days; format: functional, organism-based; conditions: Hepatitis B virus, Huh-7, 120 h; in short: as §2
HBV genotype D [10] = assay: Antiviral activity against HBV genotype D with reverse transcriptase L80I/L180M/M204I mutation in human Huh7 cells assessed as inhibition of viral replication after 5 days; format: functional, organism-based; conditions: hepatitis B virus genotype D; Huh-7; in short: as §2
HBV genotype D [11] = assay: Antiviral activity against HBV genotype D with reverse transcriptase L180M/M204I mutation in human Huh7 cells assessed as viral replication yield at 1 uM after 5 days relative to control; format: functional, hepatitis B virus genotype D, Huh-7; in short: as §1
HBV genotype D [12] = assay: Effect on replication efficiency of HBV genotype D with reverse transcriptase L80I/L180M/M204I mutation in human Huh7 cells assessed as decrease in viral replication yield at 1 uM after 5 days relative to control; format: functional, hepatitis B virus genotype D, Huh-7; design: scale not given: the % may be the effect or the level left; in short: as §1
HBV genotype D [13] = assay: Effect on replication efficiency of HBeAg-deficient HBV genotype D with precore G1896A mutation and reverse transcriptase L80I/M204I mutation in human Huh7 cells assessed as decrease in viral replication yield at 1 uM after 5 days relative to control; format: functional, hepatitis B virus genotype D, Huh-7; design: scale not given: the % may be the effect or the level left; in short: as §1
HBV genotype D [14] = assay: Antiviral activity against HBeAg-deficient HBV genotype D with precore G1896A mutation and reverse transcriptase L180M/M204I mutation in human Huh7 cells assessed as inhibition of viral replication after 5 days; format: functional, organism-based; conditions: hepatitis B virus genotype D; Huh-7; in short: as §2
HBV genotype D [15] = assay: Antiviral activity against HBV genotype D with reverse transcriptase L80I/M204I mutation in human Huh7 cells assessed as viral replication yield at 1 uM after 5 days relative to control; format: functional, hepatitis B virus genotype D, Huh-7; in short: as §1
HBV genotype D [16] = assay: Effect on replication efficiency of HBeAg-deficient HBV genotype D with precore G1896A mutation and reverse transcriptase L80I mutation in human Huh7 cells assessed as decrease viral replication yield at 1 uM after 5 days relative to control; format: functional, hepatitis B virus genotype D, Huh-7; design: scale not given: the % may be the effect or the level left; in short: as §1
HBV genotype D [17] = assay: Antiviral activity against HBV genotype D with reverse transcriptase L180M/M204I mutation in human Huh7 cells assessed as inhibition of viral replication after 5 days; format: functional, organism-based; conditions: hepatitis B virus genotype D; Huh-7; in short: as §2
HBV genotype D [18] = assay: Antiviral activity against HBeAg-deficient HBV genotype D with precore G1896A mutation in human Huh7 cells assessed as viral replication yield at 1 uM after 5 days relative to control; format: functional, hepatitis B virus genotype D, Huh-7; in short: as §1
HBV genotype D [19] = assay: Antiviral activity against HBeAg-deficient HBV genotype D with precore G1896A mutation and reverse transcriptase L80I/L180M/M204I mutation in human Huh7 cells assessed as viral replication yield at 1 uM after 5 days relative to control; format: functional, hepatitis B virus genotype D, Huh-7; in short: as §1
HBV genotype D [20] = assay: Antiviral activity against HBV genotype D in human Huh7 cells assessed as inhibition of viral replication after 5 days; format: functional, organism-based; conditions: Hepatitis B virus, Huh-7, 120 h
In short: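 Huh7 cells (DMEM, 10% FBS, 37°C, 5% CO2) at 60–80% confluence were transiently transfected with a wild-type HBeAg-negative HBV clone or mutants. They were exposed continuously to LMV (0–10 μM) or ADV (0–10 μM). Day-5 intracellular core-associated HBV DNA was measured by Southern blot, autoradiography and densitometry, normalized to untreated controls. Three assays were pooled; EC50 came from a three-parameter logistic fit.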

HBV genotype D [21] = assay: Antiviral activity against HBV genotype D with reverse transcriptase M204I mutation in human Huh7 cells assessed as inhibition of viral replication after 5 days; format: functional, organism-based; conditions: hepatitis B virus genotype D; Huh-7; in short: as §2
HBV genotype D [22] = assay: Effect on replication efficiency of HBeAg-deficient HBV genotype D with precore G1896A mutation and reverse transcriptase L80I/L180M/M204I mutation in human Huh7 cells assessed as increase in viral replication yield at 1 uM after 5 days relative to control; format: functional, hepatitis B virus genotype D, Huh-7; in short: as §1
HBV genotype D [23] = assay: Antiviral activity against HBeAg-deficient HBV genotype D with precore G1896A mutation and reverse transcriptase L80I/M204I mutation in human Huh7 cells assessed as viral replication yield at 1 uM after 5 days relative to control; format: functional, hepatitis B virus genotype D, Huh-7; in short: as §1
HBV genotype D [24] = assay: Antiviral activity against HBeAg-deficient HBV genotype D with precore G1896A mutation and reverse transcriptase L80I/L180M/M204I mutation in human Huh7 cells assessed as inhibition of viral replication after 5 days; format: functional, organism-based; conditions: hepatitis B virus genotype D; Huh-7; in short: as §2
HBV genotype D [25] = assay: Effect on replication efficiency of HBV genotype D with reverse transcriptase L80I/M204I mutation in human Huh7 cells assessed as increase in viral replication yield at 1 uM after 5 days relative to control; format: functional, hepatitis B virus genotype D, Huh-7; in short: as §1
HBV genotype D [26] = assay: Antiviral activity against HBV genotype D with reverse transcriptase L80I/L180M/M204I mutation in human Huh7 cells assessed as viral replication yield at 1 uM after 5 days relative to control; format: functional, hepatitis B virus genotype D, Huh-7; in short: as §1
HBV genotype D [27] = assay: Antiviral activity against HBeAg-deficient HBV genotype D with precore G1896A mutation and reverse transcriptase L180M/M204I mutation in human Huh7 cells assessed as viral replication yield at 1 uM after 5 days relative to control; format: functional, hepatitis B virus genotype D, Huh-7; in short: as §1
HBV genotype D [28] = assay: Antiviral activity against HBV genotype D with reverse transcriptase M204I mutation in human Huh7 cells assessed as viral replication yield at 1 uM after 5 days relative to control; format: functional, hepatitis B virus genotype D, Huh-7; in short: as §1
HBV genotype D [29] = assay: Effect on replication efficiency of HBV genotype D with reverse transcriptase L80I mutation in human Huh7 cells assessed as decrease in viral replication yield at 1 uM after 5 days relative to control; format: functional, hepatitis B virus genotype D, Huh-7; design: scale not given: the % may be the effect or the level left; in short: as §1
HBV genotype D [30] = assay: Antiviral activity against HBeAg-deficient HBV genotype D with precore G1896A mutation and reverse transcriptase M204I mutation in human Huh7 cells assessed as viral replication yield at 1 uM after 5 days relative to control; format: functional, hepatitis B virus genotype D, Huh-7; in short: as §1

Question: How did the “fold change (FC)” value (HBV genotype D [1]) turn out when `Nc1ccn([C@@H]2CS[C@H](CO)O2)c(=O)n1` [LAMIVUDINE] was run?
Answer: 0.04

Question: And the Activity (HBV genotype D [2])?
Answer: inactive

Question: What about the Activity (HBV genotype D [3]) of the same compound?
Answer: inactive

Question: And the “fold change (FC)” value (HBV genotype D [4])?
Answer: 0.06

Question: And the EC50 (HBV genotype D [5])?
Answer: 460 nM

Question: What about the “fold change (FC)” value (HBV genotype D [6]) of the same compound?
Answer: 0.33

Question: And the EC50 (HBV genotype D [7])?
Answer: 30 nM

Question: What about the Activity (HBV genotype D [8]) of the same compound?
Answer: inactive

Question: And the EC50 (HBV genotype D [9])?
Answer: 30 nM

Question: What about the Activity (HBV genotype D [10]) of the same compound?
Answer: inactive

Question: What about the “fold change (FC)” value (HBV genotype D [11]) of the same compound?
Answer: 0.65

Question: And the Activity (HBV genotype D [12])?
Answer: 48%

Question: What about the Activity (HBV genotype D [13]) of the same compound?
Answer: 80%

Question: And the Activity (HBV genotype D [14])?
Answer: inactive

Question: And the “fold change (FC)” value (HBV genotype D [15])?
Answer: 3.76

Question: And the Activity (HBV genotype D [16])?
Answer: 88%

Question: What about the Activity (HBV genotype D [17]) of the same compound?
Answer: inactive

Question: And the “fold change (FC)” value (HBV genotype D [18])?
Answer: 0.35

Question: What about the “fold change (FC)” value (HBV genotype D [19]) of the same compound?
Answer: 3.27

Question: What about the EC50 (HBV genotype D [20]) of the same compound?
Answer: 410 nM

Question: And the Activity (HBV genotype D [21])?
Answer: inactive

Question: What about the Activity (HBV genotype D [22]) of the same compound?
Answer: 506%

Question: And the “fold change (FC)” value (HBV genotype D [23])?
Answer: 0.27

Question: And the Activity (HBV genotype D [24])?
Answer: inactive

Question: And the Activity (HBV genotype D [25])?
Answer: 902%

Question: What about the “fold change (FC)” value (HBV genotype D [26]) of the same compound?
Answer: 0.34

Question: And the “fold change (FC)” value (HBV genotype D [27])?
Answer: 0.54

Question: What about the “fold change (FC)” value (HBV genotype D [28]) of the same compound?
Answer: 0.38

Question: What about the Activity (HBV genotype D [29]) of the same compound?
Answer: 82%

Question: And the “fold change (FC)” value (HBV genotype D [30])?
Answer: 1.4
